The term IC50 denotes the concentration needed to halve the response being measured.

Results on 13 molecules are retold here after ChEMBL document CHEMBL3621054, “A new class of hybrid anticancer agents inspired by the synergistic effects of curcumin and genistein: Design, synthesis, and anti-proliferative evaluation” (Bioorg Med Chem Lett, 2015).

What all share (type): functional, cell-based
One assay deals with DU-145. Put plainly: Cytotoxicity against human androgen-independent DU145 cells assessed as inhibition of cell viability after 3 days by WST-1 cell proliferation assay. The following applies: DU-145, 72 h. In short, it runs like this: (§1)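 Human prostate cancer cells (LNCaP androgen-dependent; PC-3 and DU145 androgen-independent) were exposed to drug for 3 days, and viability was read by WST-1 proliferation assay. IC50 was taken as the drug concentration giving 50% inhibition of cell viability, reported as mean ± standard error of the mean.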
(In general: Tetrazolium dyes change colour on reduction, which living cells bring about.)

Another assay has as its system PC-3. Put plainly: Cytotoxicity against human androgen-independent PC3 cells assessed as cell cell viability after 3 days by WST-1 cell proliferation assay. The following applies: PC-3, 72 h. In a few lines:
as §1

The test system of another assay is LNCaP. Put plainly: Cytotoxicity against human androgen-dependent LNCAP cells assessed as inhibition of cell viability after 3 days by WST-1 cell proliferation assay. As to conditions: 72 h. In a few lines:
as §1

Structures are written as SMILES.

Turning to `CCC(CC)n1ccnc1/C=C/C(=O)/C=C/c1coc2ccccc2c1=O`, the IC50 was 5200 nM in the assay on DU-145, 2900 nM in the assay with PC-3 and 2800 nM in the assay with LNCaP.

For `Cn1ccnc1/C=C/C(=O)/C=C/c1coc2ccccc2c1=O`, the IC50 with DU-145 was 4500 nM; in the assay on PC-3 it was 2800 nM; in the assay on LNCaP it was 2300 nM.

In the case of `CCn1ccnc1/C=C/C(=O)/C=C/c1coc2ccccc2c1=O`, the results for the IC50 in the assay with DU-145, in the assay with PC-3 and with LNCaP were 3000 nM, 1800 nM and 1000 nM, respectively.

As for `CCCCn1ccnc1/C=C/C(=O)/C=C/c1coc2ccccc2c1=O`, the IC50 with DU-145 came out at 4300 nM; with PC-3, 2000 nM; in the assay on LNCaP it was 2000 nM.

Turning to `CCCC(C)n1ccnc1/C=C/C(=O)/C=C/c1coc2ccccc2c1=O` (configuration not stated), the IC50 amounted to 1400 nM with DU-145, 3200 nM in the assay with PC-3 and 3900 nM in the assay with LNCaP.

Take `O=c1c(O)c(-c2ccc(O)c(O)c2)oc2cc(O)cc(O)c12` [QUERCETIN]: the results for the IC50 with DU-145, in the assay on PC-3 and in the assay with LNCaP were greater than 100000 nM, greater than 100000 nM and 45500 nM, respectively.

For `CCC(C)n1ccnc1/C=C/C(=O)/C=C/c1coc2ccccc2c1=O` (configuration not stated), the results for the IC50 with DU-145, in the assay on PC-3 and in the assay with LNCaP were 3300 nM, 1800 nM and 1300 nM, respectively.

Consider `O=c1c(-c2ccc(O)cc2)coc2cc(O)cc(O)c12` [GENISTEIN], for which the IC50 with DU-145 was greater than 100000 nM; in the assay on PC-3, 68600 nM; in the assay on LNCaP it was 37400 nM.

Regarding `CC(C)n1ccnc1/C=C/C(=O)/C=C/c1coc2ccccc2c1=O`, the IC50 in the assay on DU-145 worked out at 3300 nM; in the assay with PC-3, 2300 nM; with LNCaP, 1200 nM.

For the molecule `CC(C)CCn1ccnc1/C=C/C(=O)/C=C/c1coc2ccccc2c1=O`, the IC50 was determined as 5800 nM in the assay on DU-145, 3600 nM in the assay on PC-3 and 4000 nM in the assay with LNCaP.

On to `CCCn1ccnc1/C=C/C(=O)/C=C/c1coc2ccccc2c1=O`, for which the IC50 with DU-145 came out at 4600 nM; with PC-3, 2400 nM; with LNCaP it was 2100 nM.

In the case of `CCCCCn1ccnc1/C=C/C(=O)/C=C/c1coc2ccccc2c1=O`, the IC50 with DU-145 turned out to be 2700 nM; in the assay with PC-3 it was 2100 nM; with LNCaP it was 1800 nM.

Turning to `COc1cc(/C=C/C(=O)CC(=O)/C=C/c2ccc(O)c(OC)c2)ccc1O` [CURCUMIN], the IC50 in the assay on LNCaP is 12100 nM.
